In the EternaBench riboswitch data:

System: MS2 coat protein
Test: apparent Kd, MS2 coat protein; higher = weaker binding; RNA-MaP array; tryptophan 2.4 mM where present
Summary of the method: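 The apparent Kd is the median of filtered binding-curve fits, one per cluster, to green signal normalised to red-channel RNA signal and control-cluster median Fmax. The clusters were on Illumina sequencing chips, and stalled E. coli RNA polymerase had transcribed the designs on them. Titration used SNAP-549-labelled MS2 coat protein from 0.7 or 1.5 nM, doubling to 3 µM, without and then with constant ligand, in 100 mM Tris-HCl pH 7.5, 80 mM KCl, 4 mM MgCl2, BSA, DTT, yeast tRNA and Tween-20.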

[1] = designed as: ON switch for tryptophan, no ligand
[2] = ligand present: tryptophan, designed as: ON switch for tryptophan
[3] = designed as: OFF switch for tryptophan, no ligand
[4] = ligand present: tryptophan, designed as: OFF switch for tryptophan

Question: For “GCUACAUGAGGAUCACCCAUGUAUGCGAGUCGAGGACCGGUACGGCCGCCACUCGCUUAACAUGAGGAUCACCCAUGUUACUCGC”, which “apparent Kd” value [1] is on record?
Answer: 64.6 nM

Question: What about the “apparent Kd” value [2] of the same sequence?
Answer: 31.1 nM

Question: Which results are given for “ACAUGACAACAUGAGGAUCACCCAUGUCAUCGAGGACCGGUACGGCCGCCACUCGGUCAAUAUGAUACUUGUCAUGAACAUGAGG”?
Answer: apparent Kd [3]: 18.7 nM; apparent Kd [4]: 23.5 nM

Question: For “UCGGUGCUCUACAUGAGGAUCACCCAUGUCCGAGGACCGGUACGGCCGCCACUCGCAAUCAAACAGACGUGGGCCAACUUUGCGU”, which “apparent Kd” value [3] is on record?
Answer: 10.3 nM

Question: What about the “apparent Kd” value [4] of the same sequence?
Answer: 13.6 nM

Question: “GGGUGGUAGGCGGCCGCCACUGAUUUUUAUUUAUAGAUGACAUGAGGAUCACCCAUGUUGAUAUGCAGGACCGGGCCUGUUGUUG” was tested. Which “apparent Kd” value [1] did it give?
Answer: 15.1 nM

Question: And the “apparent Kd” value [2]?
Answer: 13.2 nM

Question: “GGUAUGUAUUCGGAAACGAAUGCAUACCAACGAGGACCGGUACGGCCGCCACUCGGGCGGCGAUCACAUGAGGAUCACCCAUGUA” was tested. Which “apparent Kd” value [3] did it give?
Answer: 45.7 nM

Question: What about the “apparent Kd” value [4] of the same sequence?
Answer: 46.7 nM

Question: What does the source list for “AGACCCUUCACGGCCGCCACUCAUUUUAAGUAGAGAGAGUACAUGAGGAUCACCCAUGUGAGAGAGAGGACCGGGUGAGAUAUUA”?
Answer: apparent Kd [1]: 17.5 nM; apparent Kd [2]: 19.6 nM

Question: “AGCGUGCAUCGGAAAACGAUGUACGCAAAUCGAGGACCGGUACGGCCGCCACUCGUCCUCAACAUGAGGAUCACCCAUGUAAUAA” was tested. Which “apparent Kd” value [3] did it give?
Answer: 19.1 nM

Question: What about the “apparent Kd” value [4] of the same sequence?
Answer: 34.7 nM

Question: Which “apparent Kd” value [3] does the source give for “GUUAUAACAAAAGUUGUAACAGUGGGUGAACGAGGACCGGUACGGCCGCCACUCGGACAUGAGGAUCACCCAUGUCCAUGUGAAA” here?
Answer: 16.2 nM

Question: And the “apparent Kd” value [4]?
Answer: 40.2 nM

Question: Which results are given for “UCGGUUUUCUACAUGAGGAUCACCCAUGUCCGAGGACCGGUACGGCCGCCACUCGCAAUCAAACAGACGUGGGCCAAAUUUGCGU”?
Answer: apparent Kd [3]: 10 nM; apparent Kd [4]: 14.3 nM

Question: How did the “apparent Kd” value [3] turn out when “ACAUGUUGGUGGUAUCUACGAAGGCGGAAACGAGGACCGGUACGGCCGCCACUCGGCGACAUGAGGAUCACCCAUGUGGUUAAGA” was run?
Answer: 72 nM

Question: What about the “apparent Kd” value [4] of the same sequence?
Answer: 46.4 nM

Question: “GAUCAAAGAUCACAUGAGGAUCACCCAUGUCGAGGACCGGUACGGCCGCCACUCGCGGCGGUGAAAAUAGAUACAAAGUAUCUAU” was tested. Which “apparent Kd” value [3] did it give?
Answer: 77.6 nM

Question: And the “apparent Kd” value [4]?
Answer: 347 nM

Question: Which “apparent Kd” value [3] does the source give for “AUCUAUAGAGCGGCCGCCACUGAAUACAUGAGGAUCACCCAUGUAAUGUUAAGGUGGUCCUAGCUCAGGACCGGGCUCUAUAGAU” here?
Answer: 36.5 nM

Question: What about the “apparent Kd” value [4] of the same sequence?
Answer: 22.2 nM

Question: “GUUAUAUCAAAAGAUGUAACAGUGGGUGAACGAGGACCGGUACGGCCGCCACUCGGACAUGAGGAUCACCCAUGUCCAUGUGAAA” was tested. Which “apparent Kd” value [3] did it give?
Answer: 17.9 nM

Question: And the “apparent Kd” value [4]?
Answer: 37.1 nM

Question: “CCUAUCCAGUCGGCCGCCACUGACCAUUUGGAACAGUGGGUGAAAACAUGAGGAUCACCCAUGUACAGGACCGGGACUGUAUAGG” was tested. Which “apparent Kd” value [3] did it give?
Answer: 11.6 nM

Question: And the “apparent Kd” value [4]?
Answer: 42 nM

Question: “AAUAACAUGAGGAUCACCCAUGUAAGUAAACGAGGACCGGUACGGCCGCCACUCGAAUAAAUAAAGUACCGGUAAGAUCCAUAGA” was tested. Which “apparent Kd” value [1] did it give?
Answer: 21.3 nM

Question: What about the “apparent Kd” value [2] of the same sequence?
Answer: 23.9 nM

Question: Which results are given for “GCGCGGCGAGUGCGGCGUGUUCCGCUCCGUCGAGGACCGGUACGGCCGCCACUCGACAUGAGGAUCACCCAUGUCGCCGCGCGUC”?
Answer: apparent Kd [3]: 12.1 nM; apparent Kd [4]: 12.3 nM

Question: “CAUGCCAGGGCGGCCGCCACUGUGGCUACGGUACAUGAGGAUCACCCAUGUUUGUGGUUGAUCUACAGGACCGGGCCCUAGCACG” was tested. Which “apparent Kd” value [1] did it give?
Answer: 118 nM

Question: And the “apparent Kd” value [2]?
Answer: 238 nM

Question: Which results are given for “GAGUACACUACGGCCGCCACUCAAGGAGCUACAUAGCUCCUAGACAUGAGGAUCACCCAUGUACCGAGGACCGGGUAGAUCCUUA”?
Answer: apparent Kd [1]: 187 nM; apparent Kd [2]: 97.3 nM

Question: For “AGAUUCGACACGGCCGCCACUCUACACGGAUUUCCGAGUGUCGAACAUGAGGAUCACCCAUGUGGGAGGACCGGGUGUUGAGUCU”, which “apparent Kd” value [3] is on record?
Answer: 437 nM

Question: What about the “apparent Kd” value [4] of the same sequence?
Answer: 1030 nM

Question: For “UAAACUACACAUGAGGAUCACCCAUGUGGCCGAGGACCGGUACGGCCGCCACUCGUGUGUUAAUAAAAGAACCGCAAAGUUCUGU”, which “apparent Kd” value [1] is on record?
Answer: 268 nM

Question: What about the “apparent Kd” value [2] of the same sequence?
Answer: 83.3 nM

Question: How did the “apparent Kd” value [1] turn out when “AUACAUGAGGAUCACCCAUGUCCUCGUGAUCGAGGACCGGUACGGCCGCCACUCGGUCCUCGCGAGGUGGAGUCAAAGACUCCAA” was run?
Answer: 128 nM

Question: What about the “apparent Kd” value [2] of the same sequence?
Answer: 87.1 nM

Question: Which results are given for “CGUAUUGGAAACAGUACGAGUGAUCCGGUCCGAGGACCGGUACGGCCGCCACUCGAAAAUAAAUAACAUGAGGAUCACCCAUGUA”?
Answer: apparent Kd [3]: 16.7 nM; apparent Kd [4]: 23.9 nM

Question: How did the “apparent Kd” value [1] turn out when “AGUCUGGACUCGGCCGCCACUCGUGAUGCUUUGGCACAUGAGGAUCACCCAUGUGGUCGGCCUUAGAGGACCGGGAGUACCAGCU” was run?
Answer: 56.4 nM

Question: And the “apparent Kd” value [2]?
Answer: 12.9 nM

Question: For “AAUAAUAGGUGAUCCUAACGAGUGGCAUAACGAGGACCGGUACGGCCGCCACUCGAACAUGAGGAUCACCCAUGUAGUCACUCGA”, which “apparent Kd” value [1] is on record?
Answer: 189 nM

Question: What about the “apparent Kd” value [2] of the same sequence?
Answer: 362 nM

Question: Which results are given for “AGCACUGUGACGGCCGCCACUACAUAAAUAGGGUGGUCAGGUUCAUUACAUGAGGAUCACCCAUGUAGGACCGGGUCUCAGUGCA”?
Answer: apparent Kd [3]: 9.99 nM; apparent Kd [4]: 9.55 nM

Question: With “AGAUUCGACACGGCCGCCACUCGAGACGGAUUUCCGAGUGUCGAACAUGAGGAUCACCCAUGUCCGAGGACCGGGUGUUGAGUCU” as the sequence, how does the “apparent Kd” value [3] read?
Answer: 32.2 nM

Question: What about the “apparent Kd” value [4] of the same sequence?
Answer: 401 nM

Question: Which results are given for “CACAGUGCGAAAUUGAAUUCGCACGAUCCUCGAGGACCGGUACGGCCGCCACUCGCGCGGGUCGUACAUGAGGAUCACCCAUGUC”?
Answer: apparent Kd [1]: 257 nM; apparent Kd [2]: 368 nM

Question: How did the “apparent Kd” value [1] turn out when “GCUAGGUCUACGGCCGCCACUAGACGUGGGUAAGACAUGAGGAUCACCCAUGUACUACGGGCGCUUAGGACCGGGUAGACCUAGC” was run?
Answer: 204 nM

Question: And the “apparent Kd” value [2]?
Answer: 17.5 nM

Question: Which results are given for “AGUAUUGGAAACAGUACUAGUGAUCCGGUCCGAGGACCGGUACGGCCGCCACUCGAAUUAAAUAAACAUGAGGAUCACCCAUGUA”?
Answer: apparent Kd [3]: 16.8 nM; apparent Kd [4]: 46.1 nM

Question: With “GGUUGAUGACAUGAGGAUCACCCAUGUAGGCGAGGACCGGUACGGCCGCCACUCGACAUGAGGAUCACCCAUGUCGGCGUCCGUG” as the sequence, how does the “apparent Kd” value [3] read?
Answer: 15.2 nM

Question: What about the “apparent Kd” value [4] of the same sequence?
Answer: 26.2 nM

Question: For “CUACAUUUGUAGAAACCGGUCACCAUUAUUCGAGGACCGGUACGGCCGCCACUCGUAUCAUGUGAUACAUGAGGAUCACCCAUGU”, which “apparent Kd” value [1] is on record?
Answer: 28.8 nM

Question: What about the “apparent Kd” value [2] of the same sequence?
Answer: 28.5 nM

Question: For “GGGCGCUAUCCCGCGAGGGAUAGCGUUCGUCGAGGACCGGUACGGCCGCCACUCGAACGAGUGGUGACAUGAGGAUCACCCAUGU”, which “apparent Kd” value [3] is on record?
Answer: 50.2 nM

Question: And the “apparent Kd” value [4]?
Answer: 68.8 nM

Question: What does the source list for “GAUUAAACAUGAGGAUCACCCAUGUAUAUACGAGGACCGGUACGGCCGCCACUCGAAAACGAGUAUCCUCGAAUAAACAUGAUAA”?
Answer: apparent Kd [1]: 37.2 nM; apparent Kd [2]: 67 nM

Question: Which results are given for “CUUAUAUAUACGGCCGCCACUUACUCAUGAGGUAACAACAUGAGGAUCACCCAUGUUUGAGGAUCAAGGACCGGGUAUAUAUAAG”?
Answer: apparent Kd [1]: 25.3 nM; apparent Kd [2]: 18.2 nM

Question: What does the source list for “GCUAGGUCUACGGCCGCCACUAGACGUGGGUAAGACAUGAGGAUCACCCAUGUACUACAGGCGGAUAGGACCGGGUAGACCUAGC”?
Answer: apparent Kd [1]: 114 nM; apparent Kd [2]: 14.3 nM

Question: With “AACUACUCGAGGUGAUCCUACGAGUGGCAACGAGGACCGGUACGGCCGCCACUCGAAUAAACAUGAGGAUCACCCAUGUACAAAU” as the sequence, how does the “apparent Kd” value [1] read?
Answer: 81 nM

Question: And the “apparent Kd” value [2]?
Answer: 83.7 nM

Question: “CUGUGUCCUUCGGCCGCCACUACAUGAGGAUCACCCAUGUCGUUACGGCUCCCAAUGACGCUUUGUAGGACCGGGAAGGAGUAUG” was tested. Which “apparent Kd” value [3] did it give?
Answer: 10.3 nM

Question: What about the “apparent Kd” value [4] of the same sequence?
Answer: 15.8 nM

Question: Which “apparent Kd” value [1] does the source give for “ACAUUGCGCUCGGCCGCCACUGGCUUAUGAUUAUAAGCAUUAAUGAACAUGAGGAUCACCCAUGUCAGGACCGGGAGCGAACCAU” here?
Answer: 14 nM

Question: What about the “apparent Kd” value [2] of the same sequence?
Answer: 16.6 nM

Question: How did the “apparent Kd” value [3] turn out when “AGAUUCGACACGGCCGCCACUCGUGGAGGAUUUCCGAGUGUCGAACAUGAGGAUCACCCAUGUACGAGGACCGGGUGUUGAGUCU” was run?
Answer: 28.4 nM

Question: What about the “apparent Kd” value [4] of the same sequence?
Answer: 234 nM

Question: With “UUUGUAAUUGUCUGGUAGAUUUAUUUAUUUCGAGGACCGGUACGGCCGCCACUCGUUAAUUACAUGAGGAUCACCCAUGUUAGCU” as the sequence, how does the “apparent Kd” value [3] read?
Answer: 13.4 nM

Question: What about the “apparent Kd” value [4] of the same sequence?
Answer: 13.2 nM
